# Results as given in ChEMBL document CHEMBL1144230, “Development of a second generation of inhibitors of microsomal prostaglandin E synthase 1 expression bearing the gamma-hydroxybutenolide scaffold” (Bioorg Med Chem, 2008).
# The source made the active and inactive calls. The calls are words filed in the database; no cut-off is given here.
# Test system: Naja naja
# Experiment: Inhibition of Naja naja venom group 1A sPLA2 at 10 uM
# Settings: not given
# In short: (§1)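 Radiometric sPLA2 assay with membranes of E. coli CECT 101 labelled by growth with [3H]oleic acid, then autoclaved. Enzyme in Tris–HCl, 1 mM CaCl2, pH 7.5, preincubated 5 min at 37 °C with compound in ethanol (vehicle 1%), then 15 min with the labelled membranes. Released radioactivity counted. Percent inhibition versus vehicle control, mean ± SEM, n = 6.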
row,Structure (SMILES),inhibition
1,O=C1OC(O)C(c2cccc(-c3ccc4ccccc4c3)c2)=C1Br (stereo not drawn),0%
2,O=C1OC(O)C(c2cccc(-c3ccc4ccccc4c3)c2)=C1c1ccc2ccccc2c1 (stereo not drawn),2%
3,O=C1OC(O)C(c2cccc(-c3csc4ccccc34)c2)=C1c1cccc(-c2csc3ccccc23)c1 (stereo not drawn),3.6%
4,CCc1c(CC(N)=O)c2cc(OCCCP(=O)(O)O)ccc2n1Cc1ccccc1,7.9%
5,CCCCc1ccc(C2=C(c3ccc(-c4ccc(CCCC)cc4)cc3)C(O)OC2=O)cc1 (stereo not drawn),2.6%
6,CCCCc1ccc(-c2ccc(C3=C(Br)C(=O)OC3O)cc2)cc1 (stereo not drawn),0%
7,O=C1OC(O)C(c2cccc(-c3ccc(Oc4ccccc4)cc3)c2)=C1Br (stereo not drawn),5.8%
8,O=C1OC(O)C(c2ccc(-c3ccc(-c4ccccc4)cc3)cc2)=C1Br (stereo not drawn),0%
9,O=C1OC(O)C(c2cccc(-c3ccc(Oc4ccccc4)cc3)c2)=C1c1cccc(-c2ccc(Oc3ccccc3)cc2)c1 (stereo not drawn),16.6%
10,O=C1OC(O)C(c2cccc(-c3csc4ccccc34)c2)=C1Br (stereo not drawn),11.7%

# Test system: RAW264.7
# Experiment: Inhibition of LPS-stimulated microsomal prostaglandin E synthase 1 expression at 10 uM in mouse RAW264.7 cells by Western blot
# Type: functional, cell-based
# Settings: not given
# In short: (§2)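 Cells were RAW 264.7 at 1.5 × 10⁶ cells/mL, 18 h with LPS 1 µg/mL and compound at 1 or 10 µM; dexamethasone as reference. Lysis in HEPES pH 8.0 buffer with protease/phosphatase inhibitors, spin 10,000g 15 min 4 °C. COX-2 taken from total fraction, mPGES-1 from microsomal fraction. 50 µg protein per lane on SDS–15% PAGE, PVDF, polyclonal antibodies (COX-2 1/1000, mPGES-1 1/200). β-actin loading control. Bands expressed relative to LPS control. Two experiments.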
row,Structure (SMILES),Activity
1,C[C@@H]1C[C@H]2[C@@H]3CCC4=CC(=O)C=C[C@]4(C)[C@@]3(F)[C@@H](O)C[C@]2(C)[C@@]1(O)C(=O)CO,Active

# Test system: RAW264.7
# Experiment: Inhibition of LPS-stimulated COX2 expression in mouse RAW264.7 cells by Western blot
# Type: functional, cell-based
# Settings: not given
# In short: as §2
row,Structure (SMILES),Activity
1,O=C1OC(O)C(c2cccc(-c3ccc4ccccc4c3)c2)=C1c1ccc2ccccc2c1 (stereo not drawn),inactive
2,O=C1OC(O)C(c2cccc(-c3csc4ccccc34)c2)=C1c1cccc(-c2csc3ccccc23)c1 (stereo not drawn),inactive
3,CCCCc1ccc(C2=C(c3ccc(-c4ccc(CCCC)cc4)cc3)C(O)OC2=O)cc1 (stereo not drawn),inactive
4,CCCCc1ccc(-c2ccc(C3=C(Br)C(=O)OC3O)cc2)cc1 (stereo not drawn),inactive
5,O=C1OC(O)C(c2ccc(-c3ccc(-c4ccccc4)cc3)cc2)=C1Br (stereo not drawn),inactive

# Test system: RAW264.7
# Experiment: Inhibition of LPS-stimulated microsomal prostaglandin E synthase 1 expression in mouse RAW264.7 cells by Western blot
# Type: functional, cell-based
# Settings: not given
# In short: as §2
row,Structure (SMILES),Activity
1,O=C1OC(O)C(c2cccc(-c3ccc4ccccc4c3)c2)=C1c1ccc2ccccc2c1 (stereo not drawn),Dose-dependent effect
2,O=C1OC(O)C(c2cccc(-c3csc4ccccc34)c2)=C1c1cccc(-c2csc3ccccc23)c1 (stereo not drawn),Dose-dependent effect
3,CCCCc1ccc(C2=C(c3ccc(-c4ccc(CCCC)cc4)cc3)C(O)OC2=O)cc1 (stereo not drawn),Dose-dependent effect
4,CCCCc1ccc(-c2ccc(C3=C(Br)C(=O)OC3O)cc2)cc1 (stereo not drawn),Dose-dependent effect
5,O=C1OC(O)C(c2ccc(-c3ccc(-c4ccccc4)cc3)cc2)=C1Br (stereo not drawn),Dose-dependent effect

# Test system: RAW264.7
# Experiment: Inhibition of LPS-stimulated COX2 expression in mouse RAW264.7 cells at 10 uM by Western blot
# Type: functional, cell-based
# Settings: not given
# In short: as §2
row,Structure (SMILES),Activity
1,C[C@@H]1C[C@H]2[C@@H]3CCC4=CC(=O)C=C[C@]4(C)[C@@]3(F)[C@@H](O)C[C@]2(C)[C@@]1(O)C(=O)CO,Active

# Test system: RAW264.7
# Experiment: Inhibition of LPS-stimulated PGE2 production in mouse RAW264.7 cells at 10 uM after 20 hrs by radioimmunoassay
# Type: functional
# Settings: RAW264.7, 20 h
# In short: (§3)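 Murine RAW 264.7 macrophages, 1.5 × 10⁶ cells/mL, given 1 µg/mL E. coli 0111:B4 LPS at 37 °C for 20 h with compound in ethanol (vehicle ethanol 1%). Supernatant PGE₂ measured by radioimmunoassay. Mean ± SEM, n = 6. IC₅₀ from at least four significant concentrations. ANOVA then Dunnett's t-test.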
row,Structure (SMILES),inhibition at 10 µM
1,O=C1OC(O)C(c2cccc(-c3ccc4ccccc4c3)c2)=C1Br (stereo not drawn),66.8%
2,O=C1OC(O)C(c2csc3ccccc23)=C1Br (stereo not drawn),72.2%
3,O=C1OC(O)C(c2cccc(-c3ccc4ccccc4c3)c2)=C1c1ccc2ccccc2c1 (stereo not drawn),79.6%
4,O=C1OC(O)C(c2cccc(-c3csc4ccccc34)c2)=C1c1cccc(-c2csc3ccccc23)c1 (stereo not drawn),69.2%
5,CCCCc1ccc(C2=C(c3ccc(-c4ccc(CCCC)cc4)cc3)C(O)OC2=O)cc1 (stereo not drawn),58.7%
6,CCCCc1ccc(-c2ccc(C3=C(Br)C(=O)OC3O)cc2)cc1 (stereo not drawn),62.2%
7,O=C1OC(O)C(c2cccc(-c3ccc(Oc4ccccc4)cc3)c2)=C1Br (stereo not drawn),51%
8,O=C1OC(O)C(c2ccc(-c3ccc(-c4ccccc4)cc3)cc2)=C1Br (stereo not drawn),73.1%
9,O=C1OC(O)C(c2cccc(-c3ccc(Oc4ccccc4)cc3)c2)=C1c1cccc(-c2ccc(Oc3ccccc3)cc2)c1 (stereo not drawn),22.2%
10,O=C1OC(O)C(c2cccc(-c3csc4ccccc34)c2)=C1Br (stereo not drawn),33.6%

# Target: T1, Phospholipase A2, membrane associated (Homo sapiens) (UniProt P14555)
# T1 sequence (whole entry): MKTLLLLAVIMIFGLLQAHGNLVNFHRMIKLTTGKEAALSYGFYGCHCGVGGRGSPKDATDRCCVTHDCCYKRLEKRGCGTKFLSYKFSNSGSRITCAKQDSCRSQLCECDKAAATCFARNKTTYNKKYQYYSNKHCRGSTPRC
# Experiment: Inhibition of human synovial recombinant group 2A sPLA2 at 10 uM
# Settings: not given
# In short: (§4)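 Compound tested at 10 µM in ethanol (vehicle 1%). Enzyme preincubated 5 min at 37 °C in Tris–HCl, 1 mM CaCl₂, pH 7.5, then incubated 15 min with [³H]oleate-labelled, autoclaved E. coli CECT 101 membranes. Released radioactivity counted. Percent inhibition versus vehicle control, mean ± SEM, n = 6. Enzymes: human recombinant synovial group IIA; porcine pancreatic group IB.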
row,Structure (SMILES),inhibition
1,O=C1OC(O)C(c2cccc(-c3ccc4ccccc4c3)c2)=C1Br (stereo not drawn),0%
2,O=C1OC(O)C(c2cccc(-c3ccc4ccccc4c3)c2)=C1c1ccc2ccccc2c1 (stereo not drawn),14.8%
3,O=C1OC(O)C(c2cccc(-c3csc4ccccc34)c2)=C1c1cccc(-c2csc3ccccc23)c1 (stereo not drawn),2.4%
4,CCc1c(CC(N)=O)c2cc(OCCCP(=O)(O)O)ccc2n1Cc1ccccc1,96.3%
5,CCCCc1ccc(C2=C(c3ccc(-c4ccc(CCCC)cc4)cc3)C(O)OC2=O)cc1 (stereo not drawn),4.4%
6,CCCCc1ccc(-c2ccc(C3=C(Br)C(=O)OC3O)cc2)cc1 (stereo not drawn),0%
7,O=C1OC(O)C(c2cccc(-c3ccc(Oc4ccccc4)cc3)c2)=C1Br (stereo not drawn),2.4%
8,O=C1OC(O)C(c2ccc(-c3ccc(-c4ccccc4)cc3)cc2)=C1Br (stereo not drawn),12.1%
9,O=C1OC(O)C(c2cccc(-c3ccc(Oc4ccccc4)cc3)c2)=C1c1cccc(-c2ccc(Oc3ccccc3)cc2)c1 (stereo not drawn),10.6%
10,O=C1OC(O)C(c2cccc(-c3csc4ccccc34)c2)=C1Br (stereo not drawn),30%

# Test system: Apis mellifera
# Experiment: Inhibition of bee venom group 3 sPLA2 at 10 uM
# Settings: not given
# In short: as §1
row,Structure (SMILES),inhibition
1,O=C1OC(O)C(c2cccc(-c3ccc4ccccc4c3)c2)=C1Br (stereo not drawn),0%
2,O=C1OC(O)C(c2cccc(-c3ccc4ccccc4c3)c2)=C1c1ccc2ccccc2c1 (stereo not drawn),2.8%
3,O=C1OC(O)C(c2cccc(-c3csc4ccccc34)c2)=C1c1cccc(-c2csc3ccccc23)c1 (stereo not drawn),4%
4,CCc1c(CC(N)=O)c2cc(OCCCP(=O)(O)O)ccc2n1Cc1ccccc1,2.4%
5,CCCCc1ccc(C2=C(c3ccc(-c4ccc(CCCC)cc4)cc3)C(O)OC2=O)cc1 (stereo not drawn),2.8%
6,CCCCc1ccc(-c2ccc(C3=C(Br)C(=O)OC3O)cc2)cc1 (stereo not drawn),3.5%
7,O=C1OC(O)C(c2cccc(-c3ccc(Oc4ccccc4)cc3)c2)=C1Br (stereo not drawn),5.3%
8,O=C1OC(O)C(c2ccc(-c3ccc(-c4ccccc4)cc3)cc2)=C1Br (stereo not drawn),0%
9,O=C1OC(O)C(c2cccc(-c3ccc(Oc4ccccc4)cc3)c2)=C1c1cccc(-c2ccc(Oc3ccccc3)cc2)c1 (stereo not drawn),6%
10,O=C1OC(O)C(c2cccc(-c3csc4ccccc34)c2)=C1Br (stereo not drawn),13.9%

# Test system: RAW264.7
# Experiment: Cytotoxicity against mouse RAW264.7 cells at 10 uM after 20 hrs by MTT assay
# Type: cell-based
# Settings: raw264.7, 20 h
# In short: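 RAW 264.7 macrophages (1.5 × 10⁶ cells/mL) co-incubated with 1 µg/mL E. coli 0111:B4 LPS at 37 °C for 20 h, compound added in ethanol (ethanol alone as control). Viability read by mitochondrial reduction of MTT to formazan.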
row,Structure (SMILES),Cytotoxicity
1,O=C1OC(O)C(c2cccc(-c3ccc4ccccc4c3)c2)=C1Br (stereo not drawn),18.6%
2,O=C1OC(O)C(c2csc3ccccc23)=C1Br (stereo not drawn),0%
3,O=C1OC(O)C(c2cccc(-c3ccc4ccccc4c3)c2)=C1c1ccc2ccccc2c1 (stereo not drawn),8.6%
4,O=C1OC(O)C(c2cccc(-c3csc4ccccc34)c2)=C1c1cccc(-c2csc3ccccc23)c1 (stereo not drawn),4.1%
5,CCCCc1ccc(C2=C(c3ccc(-c4ccc(CCCC)cc4)cc3)C(O)OC2=O)cc1 (stereo not drawn),0%
6,CCCCc1ccc(-c2ccc(C3=C(Br)C(=O)OC3O)cc2)cc1 (stereo not drawn),5.5%
7,O=C1OC(O)C(c2cccc(-c3ccc(Oc4ccccc4)cc3)c2)=C1Br (stereo not drawn),0%
8,O=C1OC(O)C(c2ccc(-c3ccc(-c4ccccc4)cc3)cc2)=C1Br (stereo not drawn),1.2%
9,O=C1OC(O)C(c2cccc(-c3ccc(Oc4ccccc4)cc3)c2)=C1c1cccc(-c2ccc(Oc3ccccc3)cc2)c1 (stereo not drawn),0%
10,O=C1OC(O)C(c2cccc(-c3csc4ccccc34)c2)=C1Br (stereo not drawn),0%

# Test system: RAW264.7
# Experiment: Inhibition of LPS-stimulated PGE2 production in mouse RAW264.7 cells after 20 hrs by radioimmunoassay
# Type: functional, cell-based
# Settings: RAW264.7, 20 h
# In short: as §3
row,Structure (SMILES),IC50
1,O=C1OC(O)C(c2csc3ccccc23)=C1Br (stereo not drawn),1800 nM
2,O=C1OC(O)C(c2cccc(-c3ccc4ccccc4c3)c2)=C1c1ccc2ccccc2c1 (stereo not drawn),840 nM
3,O=C1OC(O)C(c2cccc(-c3csc4ccccc34)c2)=C1c1cccc(-c2csc3ccccc23)c1 (stereo not drawn),3230 nM
4,CCCCc1ccc(C2=C(c3ccc(-c4ccc(CCCC)cc4)cc3)C(O)OC2=O)cc1 (stereo not drawn),4590 nM
5,CCCCc1ccc(-c2ccc(C3=C(Br)C(=O)OC3O)cc2)cc1 (stereo not drawn),2240 nM
6,O=C1OC(O)C(c2ccc(-c3ccc(-c4ccccc4)cc3)cc2)=C1Br (stereo not drawn),3610 nM

# Species: Sus scrofa
# Experiment: Inhibition of pig pancreas group 1B sPLA2 at 10 uM
# Settings: not given
# In short: as §4
row,Structure (SMILES),inhibition
1,O=C1OC(O)C(c2cccc(-c3ccc4ccccc4c3)c2)=C1Br (stereo not drawn),0%
2,O=C1OC(O)C(c2cccc(-c3ccc4ccccc4c3)c2)=C1c1ccc2ccccc2c1 (stereo not drawn),0%
3,O=C1OC(O)C(c2cccc(-c3csc4ccccc34)c2)=C1c1cccc(-c2csc3ccccc23)c1 (stereo not drawn),8.3%
4,CCc1c(CC(N)=O)c2cc(OCCCP(=O)(O)O)ccc2n1Cc1ccccc1,36.9%
5,CCCCc1ccc(C2=C(c3ccc(-c4ccc(CCCC)cc4)cc3)C(O)OC2=O)cc1 (stereo not drawn),0%
6,CCCCc1ccc(-c2ccc(C3=C(Br)C(=O)OC3O)cc2)cc1 (stereo not drawn),0%
7,O=C1OC(O)C(c2cccc(-c3ccc(Oc4ccccc4)cc3)c2)=C1Br (stereo not drawn),0%
8,O=C1OC(O)C(c2ccc(-c3ccc(-c4ccccc4)cc3)cc2)=C1Br (stereo not drawn),0%
9,O=C1OC(O)C(c2cccc(-c3ccc(Oc4ccccc4)cc3)c2)=C1c1cccc(-c2ccc(Oc3ccccc3)cc2)c1 (stereo not drawn),10.2%
10,O=C1OC(O)C(c2cccc(-c3csc4ccccc34)c2)=C1Br (stereo not drawn),28.6%
